Laboratory results from ChEMBL document CHEMBL1136635, “Modification of the N-terminus of peptidomimetic protein tyrosine phosphatase 1B (PTP1B) inhibitors: identification of analogues with cellular activity” (Bioorg Med Chem Lett, 2003).
pKi: −log10 of the molar value.

molecular target: Tyrosine-protein phosphatase non-receptor type 11, SHP-2 (Homo sapiens) (UniProt Q06124); assay: Inhibitory activity against phosphatase (SHP-2) at a concentration of 100 uM

**Q.** For `CCCCCNC(=O)[C@H](Cc1ccc(OC(C(=O)O)C(=O)O)cc1)NC(=O)[C@@H](NC(=O)OC(C)(C)C)C(C)C`, which inhibition is on record?
**A.** 0%

**Q.** Which inhibition does the source give for `CCCCCCCCCCCCCCCCCC(=O)N[C@@H](Cc1ccccc1)C(=O)N[C@@H](Cc1ccc(OCC(=O)O)c(C(=O)O)c1)C(=O)NCCCCC` here?
**A.** 54%

molecular target: T1, Tyrosine-protein phosphatase non-receptor type 1 (Homo sapiens) (UniProt P18031); assay: Inhibitory activity against human protein tyrosine phosphatase 1B (PTP1B) at a concentration of 100 uM
T1 sequence (whole entry): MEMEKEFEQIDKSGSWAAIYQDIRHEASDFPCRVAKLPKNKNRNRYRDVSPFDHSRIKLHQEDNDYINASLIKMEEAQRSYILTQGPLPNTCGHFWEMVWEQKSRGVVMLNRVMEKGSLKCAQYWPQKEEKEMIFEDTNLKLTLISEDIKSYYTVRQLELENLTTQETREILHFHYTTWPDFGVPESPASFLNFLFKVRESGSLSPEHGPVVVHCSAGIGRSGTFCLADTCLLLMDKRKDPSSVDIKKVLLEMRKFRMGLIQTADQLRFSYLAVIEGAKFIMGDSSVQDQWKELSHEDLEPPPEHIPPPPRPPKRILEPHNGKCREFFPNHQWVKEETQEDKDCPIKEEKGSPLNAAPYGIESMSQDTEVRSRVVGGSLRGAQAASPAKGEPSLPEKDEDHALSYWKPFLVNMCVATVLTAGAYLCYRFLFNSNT
Procedure, shortened: (§1)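 Purified recombinant human enzyme constructs; PTP1B is a C-terminally truncated soluble form, tested alongside LAR and SHP-2. Activity is read as the initial rate of p-nitrophenyl phosphate (pNPP) hydrolysis and reported as percent inhibition. PTP1B is tested at 100, 10 and 1 µM, or 10 and 1 µM in the salicylate series; LAR and SHP-2 at 100 µM.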

**Q.** With `CCCCCNC(=O)[C@H](Cc1ccc(OC(C(=O)O)C(=O)O)cc1)NC(=O)[C@H](Cc1ccccc1)NC(=O)OC(C)(C)C` as the compound, how does the inhibition read?
**A.** 91%

**Q.** With `CCCCCNC(=O)[C@H](Cc1ccc(OC(C(=O)O)C(=O)O)cc1)NC(=O)[C@@H](NC(=O)OC(C)(C)C)C(C)C` as the compound, how does the inhibition read?
**A.** 72%

**Q.** For `CCCCCNC(=O)[C@H](Cc1ccc(OC(C(=O)O)C(=O)O)cc1)NC(=O)[C@H](C)NC(=O)OC(C)(C)C`, which inhibition is on record?
**A.** 83%

**Q.** Which inhibition does the source give for `CCCCCNC(=O)[C@H](Cc1ccc(OC(C(=O)O)C(=O)O)cc1)NC(=O)[C@H](Cc1c(F)c(F)c(F)c(F)c1F)NC(=O)OC(C)(C)C` here?
**A.** 80%

**Q.** With `CCCCCNC(=O)[C@H](Cc1ccc(OC(C(=O)O)C(=O)O)cc1)NC(=O)[C@H](CCc1ccccc1)NC(=O)OC(C)(C)C` as the compound, how does the inhibition read?
**A.** 77%

molecular target: T1, Tyrosine-protein phosphatase non-receptor type 1 (Homo sapiens); assay: Inhibitory activity against human protein tyrosine phosphatase 1B (PTP1B) at a concentration of 10 uM
Procedure, shortened: as §1

**Q.** With `CCCCCNC(=O)[C@H](Cc1ccc(OC(C(=O)O)C(=O)O)cc1)NC(=O)[C@H](Cc1ccccc1)NC(=O)OC(C)(C)C` as the compound, how does the inhibition read?
**A.** 48%

**Q.** For `CCCCCNC(=O)[C@H](Cc1ccc(OC(C(=O)O)C(=O)O)cc1)NC(=O)[C@@H](NC(=O)OC(C)(C)C)C(C)C`, which inhibition is on record?
**A.** 18%

**Q.** Which inhibition does the source give for `CCCCCNC(=O)[C@H](Cc1ccc(OC(C(=O)O)C(=O)O)cc1)NC(=O)[C@H](C)NC(=O)OC(C)(C)C` here?
**A.** 36%

**Q.** With `CCCCCNC(=O)[C@H](Cc1ccc(OC(C(=O)O)C(=O)O)cc1)NC(=O)[C@H](Cc1c(F)c(F)c(F)c(F)c1F)NC(=O)OC(C)(C)C` as the compound, how does the inhibition read?
**A.** 25%

**Q.** For `CCCCCCCCCCCCCCCCCC(=O)N[C@@H](Cc1ccccc1)C(=O)N[C@@H](Cc1ccc(OCC(=O)O)c(C(=O)O)c1)C(=O)NCCCCC`, which inhibition is on record?
**A.** 3%

**Q.** With `CCCCCNC(=O)[C@H](Cc1ccc(OC(C(=O)O)C(=O)O)cc1)NC(=O)[C@H](CCc1ccccc1)NC(=O)OC(C)(C)C` as the compound, how does the inhibition read?
**A.** 17%

molecular target: T1, Tyrosine-protein phosphatase non-receptor type 1 (Homo sapiens); assay: Inhibitory activity against human protein tyrosine phosphatase 1B (PTP1B) at a concentration of 1 uM
Procedure, shortened: as §1

**Q.** Which inhibition does the source give for `CCCCCNC(=O)[C@H](Cc1ccc(OC(C(=O)O)C(=O)O)cc1)NC(=O)[C@H](Cc1ccccc1)NC(=O)OC(C)(C)C` here?
**A.** 7%

**Q.** With `CCCCCNC(=O)[C@H](Cc1ccc(OC(C(=O)O)C(=O)O)cc1)NC(=O)[C@@H](NC(=O)OC(C)(C)C)C(C)C` as the compound, how does the inhibition read?
**A.** 3%

**Q.** For `CCCCCNC(=O)[C@H](Cc1ccc(OC(C(=O)O)C(=O)O)cc1)NC(=O)[C@H](C)NC(=O)OC(C)(C)C`, which inhibition is on record?
**A.** 7%

**Q.** With `CCCCCNC(=O)[C@H](Cc1ccc(OC(C(=O)O)C(=O)O)cc1)NC(=O)[C@H](Cc1c(F)c(F)c(F)c(F)c1F)NC(=O)OC(C)(C)C` as the compound, how does the inhibition read?
**A.** 5%

**Q.** With `CCCCCCCCCCCCCCCCCC(=O)N[C@@H](Cc1ccccc1)C(=O)N[C@@H](Cc1ccc(OCC(=O)O)c(C(=O)O)c1)C(=O)NCCCCC` as the compound, how does the inhibition read?
**A.** 1%

**Q.** For `CCCCCNC(=O)[C@H](Cc1ccc(OC(C(=O)O)C(=O)O)cc1)NC(=O)[C@H](CCc1ccccc1)NC(=O)OC(C)(C)C`, which inhibition is on record?
**A.** 2%

molecular target: Receptor-type tyrosine-protein phosphatase F (Homo sapiens) (UniProt P10586); assay: Inhibitory activity against phosphatase (LAR) at a concentration of 100 uM
Sequence (P10586 whole entry): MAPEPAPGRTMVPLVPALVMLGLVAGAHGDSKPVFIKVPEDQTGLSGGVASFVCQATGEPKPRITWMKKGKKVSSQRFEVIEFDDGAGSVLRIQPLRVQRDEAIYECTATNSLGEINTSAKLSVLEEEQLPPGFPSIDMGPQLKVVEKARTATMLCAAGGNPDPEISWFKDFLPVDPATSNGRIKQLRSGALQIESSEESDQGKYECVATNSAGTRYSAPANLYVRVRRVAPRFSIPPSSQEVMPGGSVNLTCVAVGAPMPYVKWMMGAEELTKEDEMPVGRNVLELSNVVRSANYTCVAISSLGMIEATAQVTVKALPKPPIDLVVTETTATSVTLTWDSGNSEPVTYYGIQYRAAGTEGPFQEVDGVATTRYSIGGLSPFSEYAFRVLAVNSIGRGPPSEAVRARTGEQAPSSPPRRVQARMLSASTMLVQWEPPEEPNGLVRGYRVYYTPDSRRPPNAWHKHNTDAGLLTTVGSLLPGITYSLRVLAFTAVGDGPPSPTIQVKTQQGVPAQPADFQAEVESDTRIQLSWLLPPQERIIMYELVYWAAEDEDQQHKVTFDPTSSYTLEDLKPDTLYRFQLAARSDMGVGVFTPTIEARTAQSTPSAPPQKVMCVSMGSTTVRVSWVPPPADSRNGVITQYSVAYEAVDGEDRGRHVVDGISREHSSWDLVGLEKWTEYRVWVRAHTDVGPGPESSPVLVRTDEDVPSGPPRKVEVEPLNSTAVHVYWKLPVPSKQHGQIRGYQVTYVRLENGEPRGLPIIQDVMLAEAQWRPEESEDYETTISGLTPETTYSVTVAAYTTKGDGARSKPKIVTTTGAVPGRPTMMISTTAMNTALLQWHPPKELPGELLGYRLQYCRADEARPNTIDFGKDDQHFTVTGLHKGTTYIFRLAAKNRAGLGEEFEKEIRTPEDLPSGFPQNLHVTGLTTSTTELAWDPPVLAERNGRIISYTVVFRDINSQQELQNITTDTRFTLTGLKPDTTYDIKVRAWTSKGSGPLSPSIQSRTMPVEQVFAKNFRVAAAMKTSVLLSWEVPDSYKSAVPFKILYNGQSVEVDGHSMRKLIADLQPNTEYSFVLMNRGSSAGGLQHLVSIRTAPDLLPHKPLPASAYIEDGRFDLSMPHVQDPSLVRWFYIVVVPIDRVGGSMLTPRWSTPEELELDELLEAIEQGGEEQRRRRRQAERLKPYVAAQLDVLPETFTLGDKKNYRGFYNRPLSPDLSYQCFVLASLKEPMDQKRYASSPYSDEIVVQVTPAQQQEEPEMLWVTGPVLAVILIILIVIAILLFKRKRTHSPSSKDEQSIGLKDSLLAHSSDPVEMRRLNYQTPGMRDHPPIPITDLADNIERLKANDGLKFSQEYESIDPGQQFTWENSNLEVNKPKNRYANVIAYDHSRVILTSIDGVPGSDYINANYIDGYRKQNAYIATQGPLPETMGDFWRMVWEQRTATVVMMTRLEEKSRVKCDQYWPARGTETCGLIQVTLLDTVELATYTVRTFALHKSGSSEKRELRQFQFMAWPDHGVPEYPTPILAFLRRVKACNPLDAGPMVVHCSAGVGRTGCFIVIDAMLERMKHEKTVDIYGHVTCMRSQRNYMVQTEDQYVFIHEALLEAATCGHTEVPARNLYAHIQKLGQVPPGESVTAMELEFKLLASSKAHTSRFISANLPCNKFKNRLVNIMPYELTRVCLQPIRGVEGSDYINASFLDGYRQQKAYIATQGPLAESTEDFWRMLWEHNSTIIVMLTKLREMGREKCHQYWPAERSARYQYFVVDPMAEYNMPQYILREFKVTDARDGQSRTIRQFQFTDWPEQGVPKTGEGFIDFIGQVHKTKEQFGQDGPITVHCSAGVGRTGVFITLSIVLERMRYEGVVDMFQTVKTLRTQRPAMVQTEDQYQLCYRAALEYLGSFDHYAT
Procedure, shortened: as §1

**Q.** For `CCCCCNC(=O)[C@H](Cc1ccc(OC(C(=O)O)C(=O)O)cc1)NC(=O)[C@H](Cc1ccccc1)NC(=O)OC(C)(C)C`, which inhibition is on record?
**A.** 27%

**Q.** With `CCCCCNC(=O)[C@H](Cc1ccc(OC(C(=O)O)C(=O)O)cc1)NC(=O)[C@@H](NC(=O)OC(C)(C)C)C(C)C` as the compound, how does the inhibition read?
**A.** 0%

**Q.** Which inhibition does the source give for `CCCCCNC(=O)[C@H](Cc1ccc(OC(C(=O)O)C(=O)O)cc1)NC(=O)[C@H](C)NC(=O)OC(C)(C)C` here?
**A.** 0%

**Q.** With `CCCCCNC(=O)[C@H](Cc1ccc(OC(C(=O)O)C(=O)O)cc1)NC(=O)[C@H](Cc1c(F)c(F)c(F)c(F)c1F)NC(=O)OC(C)(C)C` as the compound, how does the inhibition read?
**A.** 8%

**Q.** For `CCCCCCCCCCCCCCCCCC(=O)N[C@@H](Cc1ccccc1)C(=O)N[C@@H](Cc1ccc(OCC(=O)O)c(C(=O)O)c1)C(=O)NCCCCC`, which inhibition is on record?
**A.** 0%

**Q.** Which inhibition does the source give for `CCCCCNC(=O)[C@H](Cc1ccc(OC(C(=O)O)C(=O)O)cc1)NC(=O)[C@H](CCc1ccccc1)NC(=O)OC(C)(C)C` here?
**A.** 7%

tested on: not listed separately; assay: Uptake of 2-DOG (2-deoxyglucose) into L6 myocytes in the presence of half-maximal concentration of insulin at 100 uM; type: functional, Rattus norvegicus
Procedure, shortened: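 L6 myotubes are exposed to compound at 100 µM with 10 nM insulin, a dose eliciting about 50% of maximal uptake. The initial rate of 2-[3H]deoxyglucose uptake is measured, with L-[14C]glucose marking extracellular space, and normalized to recovered lysate protein. Net insulin-dependent transport with inhibitor is expressed as a percent of that without inhibitor.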

**Q.** Which “Control Uptake” value does the source give for `CCCCCNC(=O)[C@H](Cc1ccc(OC(C(=O)O)C(=O)O)cc1)NC(=O)[C@H](Cc1ccccc1)NC(=O)OC(C)(C)C` here?
**A.** 88%

**Q.** With `CCCCCNC(=O)[C@H](Cc1ccc(OC(C(=O)O)C(=O)O)cc1)NC(=O)[C@H](C)NC(=O)OC(C)(C)C` as the compound, how does the “Control Uptake” value read?
**A.** 88%

**Q.** For `CCCCCNC(=O)[C@H](Cc1ccc(OC(C(=O)O)C(=O)O)cc1)NC(=O)[C@H](Cc1c(F)c(F)c(F)c(F)c1F)NC(=O)OC(C)(C)C`, which “Control Uptake” value is on record?
**A.** 100%

**Q.** Which “Control Uptake” value does the source give for `CCCCCNC(=O)[C@H](Cc1ccc(OC(C(=O)O)C(=O)O)cc1)NC(=O)[C@H](CCc1ccccc1)NC(=O)OC(C)(C)C` here?
**A.** 104%

molecular target: T2, Tyrosine-protein phosphatase non-receptor type 11 (Homo sapiens) (UniProt Q06124); assay: Inhibitory activity against phosphatase ([…]) at a concentration of 100 uM
T2 sequence (whole entry): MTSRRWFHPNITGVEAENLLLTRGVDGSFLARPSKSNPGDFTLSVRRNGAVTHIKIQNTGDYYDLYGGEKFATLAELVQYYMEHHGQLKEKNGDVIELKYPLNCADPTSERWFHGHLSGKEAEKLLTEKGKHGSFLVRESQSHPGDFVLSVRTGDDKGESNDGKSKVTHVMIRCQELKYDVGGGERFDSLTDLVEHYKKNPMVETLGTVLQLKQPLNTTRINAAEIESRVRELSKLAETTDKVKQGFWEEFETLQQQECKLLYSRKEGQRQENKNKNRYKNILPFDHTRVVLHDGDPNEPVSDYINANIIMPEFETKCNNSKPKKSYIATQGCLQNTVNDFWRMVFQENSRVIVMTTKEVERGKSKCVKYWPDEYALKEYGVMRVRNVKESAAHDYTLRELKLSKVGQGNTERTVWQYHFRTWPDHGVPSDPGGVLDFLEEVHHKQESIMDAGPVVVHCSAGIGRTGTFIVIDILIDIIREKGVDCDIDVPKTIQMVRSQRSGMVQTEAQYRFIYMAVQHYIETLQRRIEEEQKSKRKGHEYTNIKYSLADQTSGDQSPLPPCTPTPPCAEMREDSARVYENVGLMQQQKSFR
Procedure, shortened: as §1

**Q.** Which inhibition does the source give for `CCCCCNC(=O)[C@H](Cc1ccc(OC(C(=O)O)C(=O)O)cc1)NC(=O)[C@H](Cc1ccccc1)NC(=O)OC(C)(C)C` here?
**A.** 10%

molecular target: T3, Tyrosine-protein phosphatase non-receptor type 1 (Homo sapiens, UniProt P18031); assay: Inhibitory activity against human protein tyrosine phosphatase 1B (PTP1B)
T3 sequence (P18031 whole entry): T1 sequence (whole entry)
Procedure, shortened: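 Ki against a C-terminally truncated, soluble recombinant human PTP1B. Initial rates of pNPP hydrolysis are measured, and the Ki is computed by the Cornish-Bowden direct linear method.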

**Q.** With `CCCCCNC(=O)[C@H](Cc1ccc(OC(C(=O)O)C(=O)O)cc1)NC(=O)[C@H](Cc1ccccc1)NC(=O)OC(C)(C)C` as the compound, how does the pKi read?
**A.** 5.05

**Q.** With `CCCCCNC(=O)[C@H](Cc1ccc(OC(C(=O)O)C(=O)O)cc1)NC(=O)[C@H](C)NC(=O)OC(C)(C)C` as the compound, how does the pKi read?
**A.** 4.85

molecular target: T2, Tyrosine-protein phosphatase non-receptor type 11 (Homo sapiens); assay: Inhibition of recombinant human phosphatase (SHP-2) at a concentration of 100 uM
Procedure, shortened: as §1

**Q.** With `CCCCCNC(=O)[C@H](Cc1ccc(OC(C(=O)O)C(=O)O)cc1)NC(=O)[C@H](C)NC(=O)OC(C)(C)C` as the compound, how does the inhibition read?
**A.** 3%

**Q.** Which inhibition does the source give for `CCCCCNC(=O)[C@H](Cc1ccc(OC(C(=O)O)C(=O)O)cc1)NC(=O)[C@H](Cc1c(F)c(F)c(F)c(F)c1F)NC(=O)OC(C)(C)C` here?
**A.** 0%

**Q.** Which inhibition does the source give for `CCCCCNC(=O)[C@H](Cc1ccc(OC(C(=O)O)C(=O)O)cc1)NC(=O)[C@H](CCc1ccccc1)NC(=O)OC(C)(C)C` here?
**A.** 0%
